Results: ChEMBL document CHEMBL1143406 (Antimicrob Agents Chemother, 2007)

Key:
[1] = Tmax in HIV-negative human at 300 mg, po administered every 12 hrs; format: ADME, organism-based; conditions: in vivo
In short: (§1)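 Healthy HIV-negative volunteers, open-label sequential periods at steady state. […] Plasma (EDTA) drawn predose and 1–12 h (plus 24 h) on last day of period. Atazanavir measured by HPLC-UV 212 nm, linear 25–20,000 ng/ml. Noncompartmental analysis; AUC24 taken as doubled AUC12.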

Homo sapiens [2] = organism: Homo sapiens; experiment: Toxicity in HIV-negative human assessed as grade 3 fatigue; format: organism-based; conditions: in vivo
[3] = Half life in HIV-negative human at 300 mg, po administered every 12 hrs coadministered with 600 mg of rifampin every 24 hrs; format: ADME, organism-based; conditions: in vivo; in short: as §1
[4] = Tmax in HIV-negative human at 400 mg, po administered every 12 hrs coadministered with 600 mg of rifampin every 24 hrs; format: ADME, organism-based; conditions: in vivo; in short: as §1
[5] = AUC (12 hrs) in HIV-negative human at 300 mg, po administered every 12 hrs; format: ADME, organism-based; parameters: time < 12 hr, dose 300 mg, route oral; conditions: plasma; in short: as §1
[6] = Apparent oral clearance in HIV-negative human serum at 300 mg, po administered every 12 hrs; format: ADME, organism-based; in short: as §1
Homo sapiens [7] = experiment: Toxicity in HIV-negative human assessed as bilirubin level at 300 mg, po administered every 12 hrs administered every 12 hrs coadministered with 600 mg of rifampin every 24 hrs; format: organism-based; conditions: in vivo
In short: (§2)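 Serum bilirubin measured at commercial laboratories as a safety test during steady-state dosing periods in healthy HIV-negative volunteers.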

Homo sapiens [8] = experiment: Toxicity in HIV-negative human assessed as creatinine levels at 300 mg, po administered every 12 hrs administered every 12 hrs coadministered with 600 mg of rifampin every 24 hrs; format: organism-based; conditions: in vivo
[9] = AUC (24 hrs) in HIV-negative human at 300 mg, po administered every 12 hrs coadministered with 600 mg of rifampin every 24 hrs; format: ADME, organism-based; parameters: dose 300 mg, time < 24 hr, route oral; conditions: plasma; in short: as §1
[10] = Cmax in HIV-negative human at 300 mg, po administered every 12 hrs; format: ADME, organism-based; parameters: dose 300 mg, route oral; conditions: in vivo; in short: as §1
[11] = AUC (12 hrs) in HIV-negative human at 300 mg, po administered every 12 hrs coadministered with 600 mg of rifampin every 24 hrs; format: ADME, organism-based; parameters: dose 300 mg, time < 12 hr, route oral; conditions: plasma; in short: as §1
Homo sapiens [12] = experiment: Toxicity in HIV-negative human assessed as alanine aminotransferase levels at 300 mg, po administered every 12 hrs administered every 12 hrs coadministered with 600 mg of rifampin every 24 hrs; format: organism-based; conditions: in vivo
[13] = AUC (24 hrs) in HIV-negative human at 300 mg, po administered every 12 hrs; format: ADME, organism-based; parameters: dose 300 mg, time < 24 hr, route oral; conditions: plasma; in short: as §1
Homo sapiens [14] = experiment: Toxicity in HIV-negative human assessed as alanine aminotransferase levels at 300 mg, po administered every 12 hrs; format: organism-based; conditions: in vivo
Homo sapiens [15] = experiment: Terminal apparent distribution volume in HIV-negative human serum at 300 mg, po administered every 12 hrs coadministered with 600 mg of rifampin every 24 hrs; format: ADME, organism-based; conditions: in vivo; in short: as §1
Homo sapiens [16] = experiment: Toxicity in gilbert's genotype lacking human assessed as bilirubin level at 300 mg, po administered every 12 hrs; format: organism-based; conditions: in vivo
Homo sapiens [17] = experiment: Toxicity in HIV-negative human assessed as hemoglobin level at 300 mg, po administered every 12 hrs; format: organism-based; conditions: in vivo
[18] = Cmax in HIV-negative human at 400 mg, po administered every 12 hrs coadministered with 600 mg of rifampin every 24 hrs; format: ADME, organism-based; parameters: dose 400 mg, route oral; conditions: in vivo; in short: as §1
[19] = AUC (12 hrs) in HIV-negative human at 400 mg, po administered every 12 hrs coadministered with 600 mg of rifampin every 24 hrs; format: ADME, organism-based; parameters: dose 400 mg, time < 12 hr, route oral; conditions: plasma; in short: as §1
Homo sapiens [20] = experiment: Toxicity in HIV-negative human assessed as creatinine levels at 300 mg, po administered every 12 hrs; format: organism-based; conditions: in vivo
Homo sapiens [21] = experiment: Toxicity in HIV-negative human assessed as alanine aminotransferase levels at 400 mg, po administered every 12 hrs coadministered with 600 mg of rifampin every 24 hrs; conditions: in vivo
Homo sapiens [22] = experiment: Toxicity in HIV-negative human assessed as creatinine levels at 400 mg, po administered every 12 hrs coadministered with 600 mg of rifampin every 24 hrs; conditions: in vivo
[23] = Drug level in HIV-negative human serum at 300 mg, po administered every 12 hrs coadministered with 600 mg of rifampin every 24 hrs measured at 12 hrs; format: ADME, organism-based
In short: (§3)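 Steady-state atazanavir level 12 h after morning dose, sampled before the evening dose and read directly from observed data. […] Plasma measured by HPLC-UV at 212 nm after tert-butyl methyl ether extraction. Linear range 25–20,000 ng/ml.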

[24] = Half life in HIV-negative human at 400 mg, po administered every 12 hrs coadministered with 600 mg of rifampin every 24 hrs; format: ADME, organism-based; conditions: in vivo; in short: as §1
Homo sapiens [25] = experiment: Toxicity in HIV-negative human assessed as hemoglobin level at 300 mg, po administered every 12 hrs administered every 12 hrs coadministered with 600 mg of rifampin every 24 hrs; format: organism-based; conditions: in vivo
[26] = Cmax in HIV-negative human at 300 mg coadministered with 100 mg of ritonavir every 24 hrs; format: ADME, organism-based; parameters: dose 300 mg; conditions: in vivo
[27] = Half life in HIV-negative human at 300 mg, po administered every 12 hrs; format: ADME, organism-based; conditions: in vivo; in short: as §1
[28] = AUC (24 hrs) in HIV-negative human at 400 mg, po administered every 12 hrs coadministered with 600 mg of rifampin every 24 hrs; format: ADME, organism-based; parameters: dose 400 mg, time < 24 hr, route oral; conditions: plasma; in short: as §1
[29] = Tmax in HIV-negative human at 300 mg, po administered every 12 hrs coadministered with 600 mg of rifampin every 24 hrs; format: ADME, organism-based; conditions: in vivo; in short: as §1
Homo sapiens [30] = experiment: Terminal apparent distribution volume in HIV-negative human serum at 300 mg, po administered every 12 hrs; format: ADME, organism-based; conditions: in vivo; in short: as §1
[31] = Drug level in HIV-negative human serum at 400 mg, po administered every 12 hrs coadministered with 600 mg of rifampin every 24 hrs measured at 12 hrs; format: ADME, organism-based; in short: as §3
Homo sapiens [32] = experiment: Toxicity in HIV-negative human assessed as bilirubin level at 400 mg, po administered every 12 hrs coadministered with 600 mg of rifampin every 24 hrs; conditions: in vivo
Homo sapiens [33] = experiment: Toxicity in human with six gilbert's genotype heterozygotes assessed as bilirubin level at 300 mg, po administered every 12 hrs; format: organism-based; conditions: in vivo
Homo sapiens [34] = experiment: Toxicity in HIV-negative human assessed as bilirubin level at 300 mg, po administered every 12 hrs; format: organism-based; conditions: in vivo; in short: as §2
[35] = Apparent oral clearance in HIV-negative human serum at 300 mg, po administered every 12 hrs coadministered with […] every 24 hrs; format: ADME, organism-based
[36] = AUC (24hrs) in HIV-negative human at 400 mg administered every 24 hrs; format: ADME, organism-based; conditions: plasma
[37] = Drug level in HIV-negative human serum at 300 mg, po administered every 12 hrs measured at 12 hrs; format: ADME, organism-based; in short: as §3
[38] = Apparent oral clearance in HIV-negative human serum at 300 mg, po administered every 12 hrs coadministered with 600 mg of rifampin every 24 hrs; format: ADME, organism-based; in short: as §1
[39] = Cmax in HIV-negative human at 400 mg administered every 24 hrs; format: ADME, organism-based; parameters: dose 400 mg; conditions: in vivo
[40] = AUC (24 hrs) in HIV-negative human at 300 mg coadministered with 100 mg of ritonavir every 24 hrs; format: ADME, organism-based; parameters: dose 300 mg, time < 24 hr; conditions: plasma
Homo sapiens [41] = experiment: Terminal apparent distribution volume in HIV-negative human serum at 400 mg, po administered every 12 hrs coadministered with 600 mg of rifampin every 24 hrs; format: ADME, organism-based; conditions: in vivo; in short: as §1
Homo sapiens [42] = experiment: Toxicity in HIV-negative human assessed as hemoglobin level at 400 mg, po administered every 12 hrs coadministered with 600 mg of rifampin every 24 hrs; conditions: in vivo
[43] = Cmax in HIV-negative human at 300 mg, po administered every 12 hrs coadministered with 600 mg of rifampin every 24 hrs; format: ADME, organism-based; parameters: dose 300 mg, route oral; conditions: in vivo; in short: as §1
Homo sapiens [44] = experiment: Toxicity in human with two gilbert's genotype homozygotes assessed as bilirubin level at 300 mg, po administered every 12 hrs; format: organism-based; conditions: in vivo

COC(=O)N[C@H](C(=O)N[C@@H](Cc1ccccc1)[C@@H](O)CN(Cc1ccc(-c2ccccn2)cc1)NC(=O)[C@@H](NC(=O)OC)C(C)(C)C)C(C)(C)C [ATAZANAVIR]
Tmax [1]: 3.2 h
Activity (Homo sapiens [2]): 7%
half-life [3]: 2.2 h
Tmax [4]: 2.9 h
AUC at 12 h [5]: 23800 ng·h/mL
CL/F [6]: 202 mL/min
Activity (Homo sapiens [7]): Non-toxic
Activity (Homo sapiens [8]): Non-toxic
AUC at 24 h [9]: 10300 ng·h/mL
Cmax [10]: 3910 ng/mL
AUC at 12 h [11]: 5100 ng·h/mL
Activity (Homo sapiens [12]): Non-toxic
AUC at 24 h [13]: 47600 ng·h/mL
Activity (Homo sapiens [14]): Non-toxic
Vbeta (Homo sapiens [15]): 252 L
Activity (Homo sapiens [16]): 2.6 mg/dL
Activity (Homo sapiens [17]): Non-toxic
Cmax [18]: 2360 ng/mL
AUC at 12 h [19]: 9800 ng·h/mL
Activity (Homo sapiens [20]): Non-toxic
Activity (Homo sapiens [21]): Non-toxic
Activity (Homo sapiens [22]): Non-toxic
concentration at 12 h [23]: 44 ng/mL
half-life [24]: 2.4 h
Activity (Homo sapiens [25]): Non-toxic
Cmax [26]: 6130 ng/mL
half-life [27]: 5.1 h
AUC at 24 h [28]: 19600 ng·h/mL
Tmax [29]: 2.7 h
Vbeta (Homo sapiens [30]): 78 L
concentration at 12 h [31]: 113 ng/mL
Activity (Homo sapiens [32]): Non-toxic
Activity (Homo sapiens [33]): 4.1 mg/dL
Activity (Homo sapiens [34]): Toxic
CL/F [35]: 808 mL/min
AUC at 24 h [36]: 29300 ng·h/mL
concentration at 12 h [37]: 811 ng/mL
CL/F [38]: 1390 mL/min
Cmax [39]: 5200 ng/mL
AUC at 24 h [40]: 61400 ng·h/mL
Vbeta (Homo sapiens [41]): 171 L
Activity (Homo sapiens [42]): Non-toxic
Cmax [43]: 1430 ng/mL
Activity (Homo sapiens [44]): 5 mg/dL
